# How the values were obtained:
# [1] = test system: Serratia marcescens; assay: Antibacterial activity against Serratia marcescens 370 after 18 to 24 hrs by agar dilution method; format: functional
# Procedure, shortened: (§1)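 MICs were determined by agar dilution on test agar. An overnight tryptosoy broth culture was diluted in the same broth to about 10⁶ cells/mL and spotted with an inoculating device onto agar containing serial twofold dilutions of compound. Plates were incubated at 37 °C for 18–20 h, and the MIC was the lowest concentration with no visible growth.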
# [2] = test system: Bacillus subtilis; assay: Antibacterial activity against Bacillus subtilis ATCC 6633 after 18 to 24 hrs by agar dilution method; format: functional; procedure, shortened: as §1
# [3] = test system: Pseudomonas aeruginosa; assay: Antibacterial activity against Pseudomonas aeruginosa 77/2 after 18 to 24 hrs by agar dilution method; format: functional; procedure, shortened: as §1
# [4] = test system: Staphylococcus aureus; assay: Antibacterial activity against Staphylococcus aureus 1218 after 18 to 24 hrs by agar dilution method; format: functional; procedure, shortened: as §1
# [5] = test system: Citrobacter freundii; assay: Antibacterial activity against Citrobacter freundii 323 after 18 to 24 hrs by agar dilution method; format: functional; procedure, shortened: as §1
# [6] = test system: Acinetobacter baumannii; assay: Antibacterial activity against Acinetobacter baumannii 2289 after 18 to 24 hrs by agar dilution method; format: functional; procedure, shortened: as §1
# [7] = test system: Salmonella; assay: Antibacterial activity against Salmonella orion after 18 to 24 hrs by agar dilution method; format: functional; procedure, shortened: as §1
# [8] = test system: Streptococcus agalactiae; assay: Antibacterial activity against Streptococcus agalactiae 32 after 18 to 24 hrs by agar dilution method; format: functional; procedure, shortened: as §1
# [9] = test system: Escherichia coli; assay: Antibacterial activity against Escherichia coli 1507 after 18 to 24 hrs by agar dilution method; format: functional; procedure, shortened: as §1
# [10] = test system: Micrococcus luteus; assay: Antibacterial activity against Micrococcus luteus ATCC 9341 after 18 to 24 hrs by agar dilution method; format: functional; procedure, shortened: as §1
# [11] = test system: Pseudomonas aeruginosa; assay: Antibacterial activity against Pseudomonas aeruginosa 110/2 after 18 to 24 hrs by agar dilution method; format: functional; procedure, shortened: as §1
# [12] = test system: Staphylococcus aureus; assay: Antibacterial activity against Staphylococcus aureus 209P after 18 to 24 hrs by agar dilution method; format: functional; procedure, shortened: as §1
# [13] = test system: Enterobacter cloacae; assay: Antibacterial activity against Enterobacter cloacae after 18 to 24 hrs by agar dilution method; format: functional; procedure, shortened: as §1
# [14] = test system: Klebsiella pneumoniae; assay: Antibacterial activity against Klebsiella pneumoniae 523 after 18 to 24 hrs by agar dilution method; format: functional; procedure, shortened: as §1
# [15] = test system: Burkholderia cepacia; assay: Antibacterial activity against Pseudomonas cepacia after 18 to 24 hrs by agar dilution method; format: functional; procedure, shortened: as §1
# [16] = test system: Pseudomonas aeruginosa; assay: Antibacterial activity against Pseudomonas aeruginosa 5455 after 18 to 24 hrs by agar dilution method; format: functional; procedure, shortened: as §1
# [17] = test system: Providencia rettgeri; assay: Antibacterial activity against Proteus rettgeri 936 after 18 to 24 hrs by agar dilution method; format: functional; procedure, shortened: as §1
# [18] = test system: Salmonella typhimurium; assay: Antibacterial activity against Salmonella Typhimurium after 18 to 24 hrs by agar dilution method; format: functional, Salmonella enterica subsp. enterica serovar Typhimurium; conditions: Salmonella enterica; procedure, shortened: as §1
# [19] = test system: Proteus mirabilis; assay: Antibacterial activity against Proteus mirabilis 112/3 after 18 to 24 hrs by agar dilution method; format: functional; procedure, shortened: as §1
# [20] = test system: Escherichia coli; assay: Antibacterial activity against Escherichia coli 086 after 18 to 24 hrs by agar dilution method; format: functional; procedure, shortened: as §1
# [21] = test system: Pseudomonas aeruginosa; assay: Antibacterial activity against Pseudomonas aeruginosa 9027 after 18 to 24 hrs by agar dilution method; format: functional; procedure, shortened: as §1
# [22] = test system: Serratia marcescens; assay: Antibacterial activity against Serratia marcescens 6093 after 18 to 24 hrs by agar dilution method; format: functional; procedure, shortened: as §1
# [23] = test system: Escherichia coli; assay: Antibacterial activity against Escherichia coli 0114 after 18 to 24 hrs by agar dilution method; format: functional; procedure, shortened: as §1
# [24] = test system: Proteus vulgaris; assay: Antibacterial activity against Proteus vulgaris 868 after 18 to 24 hrs by agar dilution method; format: functional; procedure, shortened: as §1
# [25] = Antibacterial activity against Salmonella give after 18 to 24 hrs by agar dilution method; format: functional, Salmonella enterica subsp. enterica serovar Give; conditions: Salmonella enterica; procedure, shortened: as §1
# [26] = test system: Staphylococcus aureus; assay: Antibacterial activity against Staphylococcus aureus giorgio after 18 to 24 hrs by agar dilution method; format: functional; procedure, shortened: as §1
# [27] = test system: Pseudomonas aeruginosa; assay: Antibacterial activity against Pseudomonas aeruginosa 880/2 after 18 to 24 hrs by agar dilution method; format: functional; procedure, shortened: as §1
# [28] = test system: Escherichia coli; assay: Antibacterial activity against Escherichia coli 04 after 18 to 24 hrs by agar dilution method; format: functional; procedure, shortened: as §1
# [29] = test system: Enterobacter cloacae; assay: Antibacterial activity against Enterobacter cloacae 34 after 18 to 24 hrs by agar dilution method; format: functional; procedure, shortened: as §1
# [30] = test system: Salmonella paratyphi; assay: Antibacterial activity against Salmonella paratyphi A after 18 to 24 hrs by agar dilution method; format: functional, Salmonella enterica subsp. enterica serovar Paratyphi A; conditions: Salmonella enterica
# Procedure, shortened: (§2)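 Agar dilution on test agar with serial twofold dilutions of compound. Overnight tryptosoy broth cultures diluted in the same broth to about 10⁶ cells/mL, then applied with an inoculating device. Plates incubated at 37 °C for 18–20 h.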
# [31] = test system: Serratia marcescens; assay: Antibacterial activity against Serratia marcescens 14273 after 18 to 24 hrs by agar dilution method; format: functional; procedure, shortened: as §1
# [32] = test system: Streptococcus pneumoniae; assay: Antibacterial activity against Streptococcus pneumoniae 0025 after 18 to 24 hrs by agar dilution method; format: functional; procedure, shortened: as §1
# [33] = test system: Corynebacterium diphtheriae; assay: Antibacterial activity against Corynebacterium diphtheriae after 18 to 24 hrs by agar dilution method; format: functional; procedure, shortened: as §1
# [34] = test system: Providencia rettgeri; assay: Antibacterial activity against Proteus rettgeri 937 after 18 to 24 hrs by agar dilution method; format: functional; procedure, shortened: as §1
# [35] = test system: Staphylococcus aureus; assay: Antibacterial activity against Staphylococcus aureus 503 after 18 to 24 hrs by agar dilution method; format: functional; procedure, shortened: as §1
# [36] = test system: Serratia marcescens; assay: Antibacterial activity against Serratia marcescens 3349 after 18 to 24 hrs by agar dilution method; format: functional; procedure, shortened: as §1
# [37] = test system: Enterobacter cloacae; assay: Antibacterial activity against Enterobacter cloacae 417 after 18 to 24 hrs by agar dilution method; format: functional; procedure, shortened: as §1
# [38] = test system: Streptococcus agalactiae; assay: Antibacterial activity against Streptococcus agalactiae B after 18 to 24 hrs by agar dilution method; format: functional; procedure, shortened: as §1
# [39] = Antibacterial activity against Salmonella oranienburg after 18 to 24 hrs by agar dilution method; format: functional, Salmonella enterica subsp. enterica serovar Oranienburg; conditions: Salmonella enterica; procedure, shortened: as §1
# [40] = test system: Pasteurella multocida; assay: Antibacterial activity against Pasteurella multocida after 18 to 24 hrs by agar dilution method; format: functional; procedure, shortened: as §1
# [41] = test system: Escherichia coli; assay: Antibacterial activity against Escherichia coli 0126 after 18 to 24 hrs by agar dilution method; format: functional; procedure, shortened: as §1
# [42] = test system: Streptococcus pyogenes; assay: Antibacterial activity against Streptococcus pyogenes 9889 after 18 to 24 hrs by agar dilution method; format: functional
# Procedure, shortened: (§3)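 Agar dilution on test agar holding serial twofold dilutions of compound. Overnight tryptosoy broth cultures were diluted in the same broth to about 10⁶ cells/mL and spotted with an inoculating device. Plates were incubated at 37 °C for 18–20 h.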
# [43] = test system: Haemophilus influenzae; assay: Antibacterial activity against Haemophilus influenzae 1210 after 18 to 24 hrs by agar dilution method; format: functional; procedure, shortened: as §1
# [44] = test system: Enterococcus faecium; assay: Antibacterial activity against Streptococcus faecium 77A after 18 to 24 hrs by agar dilution method; format: functional; procedure, shortened: as §1
# [45] = test system: Proteus mirabilis; assay: Antibacterial activity against Proteus mirabilis 174/3 after 18 to 24 hrs by agar dilution method; format: functional; procedure, shortened: as §1
# [46] = test system: Klebsiella pneumoniae; assay: Antibacterial activity against Klebsiella pneumoniae 477 after 18 to 24 hrs by agar dilution method; format: functional; procedure, shortened: as §1
# [47] = test system: Escherichia coli; assay: Antibacterial activity against Escherichia coli TEM after 18 to 24 hrs by agar dilution method; format: functional; procedure, shortened: as §1
# [48] = test system: Enterococcus faecalis; assay: Antibacterial activity against Enterococcus faecalis 2347 after 18 to 24 hrs by agar dilution method; format: functional; procedure, shortened: as §1
# [49] = test system: Escherichia coli; assay: Antibacterial activity against Escherichia coli V6311/65 after 18 to 24 hrs by agar dilution method; format: functional; procedure, shortened: as §1
# [50] = test system: Priestia megaterium; assay: Antibacterial activity against Bacillus megaterium after 18 to 24 hrs by agar dilution method; format: functional; procedure, shortened: as §1
# [51] = test system: Salmonella typhi; assay: Antibacterial activity against Salmonella typhi after 18 to 24 hrs by agar dilution method; format: functional, Salmonella enterica subsp. enterica serovar Typhi; conditions: Salmonella enterica; procedure, shortened: as §2
# [52] = test system: Enterococcus durans; assay: Antibacterial activity against Streptococcus durans D after 18 to 24 hrs by agar dilution method; format: functional; procedure, shortened: as §1
# [53] = test system: Trueperella pyogenes; assay: Antibacterial activity against Corynebacterium pyogenes after 18 to 24 hrs by agar dilution method; format: functional; procedure, shortened: as §1
# [54] = test system: Staphylococcus; assay: Antibacterial activity against coagulase negative Staphylococcus after 18 to 24 hrs by agar dilution method; format: functional; procedure, shortened: as §3
smiles,measurement,setting,value
C[C@@H](O)C1C(=O)N2C(C(=O)O)=C(S[C@@H]3CN[C@H](CN4CCCN(C)S4(=O)=O)C3)[C@H](C)C12 (some centres undefined),MIC,[1],0.1 µg/mL
same,MIC,[2],0.03 µg/mL
same,MIC,[3],1.6 µg/mL
same,MIC,[4],6.25 µg/mL
same,MIC,[5],0.025 µg/mL
same,MIC,[6],3.12 µg/mL
same,MIC,[7],0.1 µg/mL
same,MIC,[8],< 0.01 µg/mL
same,MIC,[9],0.02 µg/mL
same,MIC,[10],0.02 µg/mL
same,MIC,[11],0.8 µg/mL
same,MIC,[12],0.02 µg/mL
same,MIC,[13],0.01 µg/mL
same,MIC,[14],0.025 µg/mL
same,MIC,[15],0.4 µg/mL
same,MIC,[16],1.56 µg/mL
same,MIC,[17],0.4 µg/mL
same,MIC,[18],0.1 µg/mL
same,MIC,[19],0.2 µg/mL
same,MIC,[20],0.02 µg/mL
same,MIC,[21],1.6 µg/mL
same,MIC,[22],0.2 µg/mL
same,MIC,[23],0.02 µg/mL
same,MIC,[24],0.4 µg/mL
same,MIC,[25],0.1 µg/mL
same,MIC,[26],0.05 µg/mL
same,MIC,[27],0.4 µg/mL
same,MIC,[28],0.025 µg/mL
same,MIC,[29],0.025 µg/mL
same,MIC,[30],0.05 µg/mL
same,MIC,[31],0.4 µg/mL
same,MIC,[32],0.01 µg/mL
same,MIC,[33],0.01 µg/mL
same,MIC,[34],0.4 µg/mL
same,MIC,[35],0.01 µg/mL
same,MIC,[36],0.049 µg/mL
same,MIC,[37],0.02 µg/mL
same,MIC,[38],0.02 µg/mL
same,MIC,[39],0.1 µg/mL
same,MIC,[40],0.05 µg/mL
same,MIC,[41],0.02 µg/mL
same,MIC,[42],< 0.01 µg/mL
same,MIC,[43],3.12 µg/mL
same,MIC,[44],< 0.01 µg/mL
same,MIC,[45],0.2 µg/mL
same,MIC,[46],0.05 µg/mL
same,MIC,[47],0.01 µg/mL
same,MIC,[48],3.12 µg/mL
same,MIC,[49],0.05 µg/mL
same,MIC,[50],0.05 µg/mL
same,MIC,[51],0.03 µg/mL
same,MIC,[52],0.1 µg/mL
same,MIC,[53],0.01 µg/mL
same,MIC,[54],0.049 µg/mL

# Source: ChEMBL document CHEMBL1147968, “Novel lbeta-methylcarbapenems having cyclic sulfonamide moieties: synthesis and evaluation of in vitro antibacterial activity” (2007)
